Source: ChEMBL document CHEMBL3272347, “Adamantanamine derivatives. Antimicrobial activities of certain Mannich bases” (1976)
In brackets after ≈: the same amount, converted by molar mass.

How the values were obtained:
Assay type in all cases: functional
[1] = tested on: Mycolicibacterium smegmatis; assay: Antimicrobial activity against Mycobacterium smegmatis OU 10049 assessed as zone of inhibition after 48 hrs at 0.5 mg/0.1 ml by agar diffusion method
Outline: (§1)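 Mycobacterium disk diffusion on MDTM agar. Each disk (12.7 mm) got 0.1 ml of Me2SO solution, was air-stood 30 min, then was placed four per seeded plate. Plates were incubated at 37° for 48 hr. Zone diameter was measured by caliper to 0.1 mm. Results averaged 2–4 replicate disks and ≥2 independent-day experiments.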

Escherichia coli [2] = assay: Antimicrobial activity against Escherichia coli ATCC 11303 assessed as zone of inhibition after 24 hrs at 0.5 mg/0.1 ml by agar diffusion method
Outline: (§2)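 Bacteria were tested on seeded agar plates with 12.7-mm disks, each loaded with 0.1 ml of compound in Me2SO (stock used directly or Me2SO-diluted). Disks were held 30 min on a wire screen before placement, four per plate. Incubation was 37°, 24 hr. Inhibition zones were measured by caliper to the nearest 0.1 mm. Replicates were 2–4 per dilution over at least two separate days, averaged.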

Candida albicans [3] = assay: Antimicrobial activity against Candida albicans CDC MI-023 assessed as zone of inhibition after 24 hrs at 0.5 mg/0.1 ml by agar diffusion method
Outline: (§3)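 Disk agar diffusion on SDA. Compound in Me2SO stock, used neat or diluted in Me2SO, was loaded at 0.1 ml per 12.7-mm disk. Disks stood 30 min on mesh, then went four per seeded plate. Plates ran at 37° for 48 hr (A. niger) or 24 hr (C. albicans). Zones were read by caliper to 0.1 mm. There were 2–4 replicate disks per dilution and ≥2 experiments on separate days with same-day stocks; results were averaged.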

Escherichia coli [4] = assay: Antimicrobial activity against Escherichia coli ATCC 10586 assessed as zone of inhibition after 24 hrs at 1 mg/0.1 ml by agar diffusion method; outline: as §2
Mycolicibacterium phlei [5] = assay: Antimicrobial activity against Mycobacterium phlei ATCC 356 assessed as zone of inhibition after 48 hrs at 0.5 mg/0.1 ml by agar diffusion method; outline: as §1
Staphylococcus aureus [6] = assay: Antimicrobial activity against Staphylococcus aureus ATCC 10014 assessed as zone of inhibition after 24 hrs at 1 mg/0.1 ml by agar diffusion method; outline: as §2
[7] = tested on: Mycolicibacterium smegmatis; assay: Antimicrobial activity against Mycobacterium smegmatis by tube dilution method
Outline: (§4)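 MIC was found by tube dilution, with Me2SO as carrier solvent diluted in the tubes. For M. smegmatis, separate determinations were made in MDTM broth and in MDTM agar.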

Staphylococcus aureus [8] = assay: Antimicrobial activity against Staphylococcus aureus by tube dilution method; outline: as §4
Escherichia coli [9] = assay: Antimicrobial activity against Escherichia coli by tube dilution method; outline: as §4
Aspergillus niger [10] = assay: Antimicrobial activity against Aspergillus niger OU S-23 assessed as zone of inhibition after 48 hrs at 4 mg/0.1 ml by agar diffusion method; outline: as §3
Escherichia coli [11] = assay: Antimicrobial activity against Escherichia coli ATCC 8739 assessed as zone of inhibition after 24 hrs at 1 mg/0.1 ml by agar diffusion method; outline: as §2
Pseudomonas aeruginosa [12] = assay: Antimicrobial activity against Pseudomonas aeruginosa OU 10048 assessed as zone of inhibition after 24 hrs at 4 mg/0.1 ml by agar diffusion method; outline: as §2
Staphylococcus aureus [13] = assay: Antimicrobial activity against Staphylococcus aureus ATCC 10001 assessed as zone of inhibition after 24 hrs at 1 mg/0.1 ml by agar diffusion method; outline: as §2
Escherichia coli [14] = assay: Antimicrobial activity against Escherichia coli ATCC 10586 assessed as zone of inhibition after 24 hrs at 0.5 mg/0.1 ml by agar diffusion method; outline: as §2
Staphylococcus aureus [15] = assay: Antimicrobial activity against Staphylococcus aureus ATCC 10001 assessed as zone of inhibition after 24 hrs at 0.25 mg/0.1 ml by agar diffusion method; outline: as §2
Staphylococcus aureus [16] = assay: Antimicrobial activity against Staphylococcus aureus ATCC 10014 assessed as zone of inhibition after 24 hrs at 0.25 mg/0.1 ml by agar diffusion method; outline: as §2
Aspergillus niger [17] = assay: Antimicrobial activity against Aspergillus niger OU S-23 assessed as zone of inhibition after 48 hrs at 0.25 mg/0.1 ml by agar diffusion method; outline: as §3
Escherichia coli [18] = assay: Antimicrobial activity against Escherichia coli ATCC 8739 assessed as zone of inhibition after 24 hrs at 0.5 mg/0.1 ml by agar diffusion method; outline: as §2
Pseudomonas aeruginosa [19] = assay: Antimicrobial activity against Pseudomonas aeruginosa OU 10048 assessed as zone of inhibition after 24 hrs at 0.5 mg/0.1 ml by agar diffusion method; outline: as §2
[20] = tested on: Mycolicibacterium smegmatis; assay: Antimicrobial activity against Mycobacterium smegmatis OU 10049 assessed as zone of inhibition after 48 hrs at 1 mg/0.1 ml by agar diffusion method; outline: as §1
Staphylococcus aureus [21] = assay: Antimicrobial activity against Staphylococcus aureus ATCC 10001 assessed as zone of inhibition after 24 hrs at 0.5 mg/0.1 ml by agar diffusion method; outline: as §2
Escherichia coli [22] = assay: Antimicrobial activity against Escherichia coli ATCC 10586 assessed as zone of inhibition after 24 hrs at 2 mg/0.1 ml by agar diffusion method; outline: as §2
Escherichia coli [23] = assay: Antimicrobial activity against Escherichia coli ATCC 11303 assessed as zone of inhibition after 24 hrs at 2 mg/0.1 ml by agar diffusion method; outline: as §2
Staphylococcus aureus [24] = assay: Antimicrobial activity against Staphylococcus aureus ATCC 10014 assessed as zone of inhibition after 24 hrs at 0.5 mg/0.1 ml by agar diffusion method; outline: as §2
Escherichia coli [25] = assay: Antimicrobial activity against Escherichia coli ATCC 8739 assessed as zone of inhibition after 24 hrs at 2 mg/0.1 ml by agar diffusion method; outline: as §2
Candida albicans [26] = assay: Antimicrobial activity against Candida albicans CDC MI-023 assessed as zone of inhibition after 24 hrs at 4 mg/0.1 ml by agar diffusion method; outline: as §3
Escherichia coli [27] = assay: Antimicrobial activity against Escherichia coli ATCC 11303 assessed as zone of inhibition after 24 hrs at 1 mg/0.1 ml by agar diffusion method; outline: as §2
Staphylococcus aureus [28] = assay: Antimicrobial activity against Staphylococcus aureus ATCC 10014 assessed as zone of inhibition after 24 hrs at 0.1 mg/0.1 ml by agar diffusion method; outline: as §2
Aspergillus niger [29] = assay: Antimicrobial activity against Aspergillus niger OU S-23 assessed as zone of inhibition after 48 hrs at 2 mg/0.1 ml by agar diffusion method; outline: as §3
Staphylococcus aureus [30] = assay: Antimicrobial activity against Staphylococcus aureus ATCC 10001 assessed as zone of inhibition after 24 hrs at 0.1 mg/0.1 ml by agar diffusion method; outline: as §2
[31] = tested on: Mycolicibacterium smegmatis; assay: Antimicrobial activity against Mycobacterium smegmatis OU 10049 assessed as zone of inhibition after 48 hrs at 0.25 mg/0.1 ml by agar diffusion method; outline: as §1
Mycolicibacterium phlei [32] = assay: Antimicrobial activity against Mycobacterium phlei ATCC 356 assessed as zone of inhibition after 48 hrs at 0.25 mg/0.1 ml by agar diffusion method; outline: as §1
Candida albicans [33] = assay: Antimicrobial activity against Candida albicans CDC MI-023 assessed as zone of inhibition after 24 hrs at 0.1 mg/0.1 ml by agar diffusion method; outline: as §3
Escherichia coli [34] = assay: Antimicrobial activity against Escherichia coli ATCC 10586 assessed as zone of inhibition after 24 hrs at 0.25 mg/0.1 ml by agar diffusion method; outline: as §2
Escherichia coli [35] = assay: Antimicrobial activity against Escherichia coli ATCC 11303 assessed as zone of inhibition after 24 hrs at 0.1 mg/0.1 ml by agar diffusion method; outline: as §2
Staphylococcus aureus [36] = assay: Antimicrobial activity against Staphylococcus aureus ATCC 10001 assessed as zone of inhibition after 24 hrs at 0.05 mg/0.1 ml by agar diffusion method; outline: as §2
Staphylococcus aureus [37] = assay: Antimicrobial activity against Staphylococcus aureus ATCC 10014 assessed as zone of inhibition after 24 hrs at 0.05 mg/0.1 ml by agar diffusion method; outline: as §2
Candida albicans [38] = assay: Antimicrobial activity against Candida albicans CDC MI-023 assessed as zone of inhibition after 24 hrs at 2 mg/0.1 ml by agar diffusion method; outline: as §3
Mycolicibacterium phlei [39] = assay: Antimicrobial activity against Mycobacterium phlei ATCC 356 assessed as zone of inhibition after 48 hrs at 0.1 mg/0.1 ml by agar diffusion method; outline: as §1
Escherichia coli [40] = assay: Antimicrobial activity against Escherichia coli ATCC 8739 assessed as zone of inhibition after 24 hrs at 4 mg/0.1 ml by agar diffusion method; outline: as §2
[41] = tested on: Mycolicibacterium smegmatis; assay: Antimicrobial activity against Mycobacterium smegmatis OU 10049 assessed as zone of inhibition after 48 hrs at 0.1 mg/0.1 ml by agar diffusion method; outline: as §1

Structure (SMILES)	inhibition zone (IZ) [1] [mm]	inhibition zone (IZ) (Escherichia coli [2]) [mm]	inhibition zone (IZ) (Candida albicans [3]) [mm]	inhibition zone (IZ) (Escherichia coli [4]) [mm]	inhibition zone (IZ) (Mycolicibacterium phlei [5]) [mm]	MIC [7] [µg/mL]	MIC (Staphylococcus aureus [8]) [µg/mL]	MIC (Escherichia coli [9]) [µg/mL]	inhibition zone (IZ) (Aspergillus niger [10]) [mm]	inhibition zone (IZ) (Pseudomonas aeruginosa [12]) [mm]	inhibition zone (IZ) (Escherichia coli [22]) [mm]	inhibition zone (IZ) (Escherichia coli [25]) [mm]	inhibition zone (IZ) (Staphylococcus aureus [28]) [mm]	inhibition zone (IZ) (Aspergillus niger [29]) [mm]	inhibition zone (IZ) (Staphylococcus aureus [30]) [mm]	inhibition zone (IZ) [31] [mm]	inhibition zone (IZ) (Mycolicibacterium phlei [32]) [mm]	other results
Cl.O=C(CCNC12CC3CC(CC(C3)C1)C2)c1ccc(F)cc1	15.3	17.6	16.6	16.5	17.7	250	500	1000	15	15								inhibition zone (IZ) (Staphylococcus aureus [6]): 16.6 mm; inhibition zone (IZ) (Escherichia coli [11]): 16.7 mm; inhibition zone (IZ) (Staphylococcus aureus [13]): 19.1 mm
Oc1ccc(/N=N/c2ccccc2)cc1CNC12CC3CC(CC(C3)C1)C2	15.5	<15	<15		<15													inhibition zone (IZ) (Escherichia coli [14]): 15 mm; inhibition zone (IZ) (Staphylococcus aureus [15]): <15 mm; inhibition zone (IZ) (Staphylococcus aureus [16]): 15.4 mm; inhibition zone (IZ) (Aspergillus niger [17]): 15 mm; inhibition zone (IZ) (Escherichia coli [18]): 15 mm; inhibition zone (IZ) (Pseudomonas aeruginosa [19]): 15 mm
Cl.O=C(CCNC12CC3CC(CC(C3)C1)C2)c1ccc(O)cc1					16.3				15	15	16	16						inhibition zone (IZ) [20]: 19 mm; inhibition zone (IZ) (Staphylococcus aureus [21]): 15.6 mm; inhibition zone (IZ) (Escherichia coli [23]): 17.2 mm; inhibition zone (IZ) (Staphylococcus aureus [24]): 15.3 mm; inhibition zone (IZ) (Candida albicans [26]): 15.4 mm
Cl.O=C(CCNC12CC3CC(CC(C3)C1)C2)c1ccc([N+](=O)[O-])cc1			16.4	15.3		500	125	500		<14		16.5	15.8	15.2	16	17.4	19.4	inhibition zone (IZ) (Escherichia coli [27]): 16.5 mm
Cl.O=C(CCNC12CC3CC(CC(C3)C1)C2)c1ccc(Br)cc1						125	125	500		<15				19		17	19.2	inhibition zone (IZ) (Candida albicans [33]): 15.1 mm; inhibition zone (IZ) (Escherichia coli [34]): 15.3 mm; inhibition zone (IZ) (Escherichia coli [35]): 15.6 mm; inhibition zone (IZ) (Staphylococcus aureus [36]): 16.6 mm; inhibition zone (IZ) (Escherichia coli [18]): 17.8 mm; inhibition zone (IZ) (Staphylococcus aureus [37]): 17 mm
Cl.O=C(CCNC12CC3CC(CC(C3)C1)C2)c1cccc([N+](=O)[O-])c1	16.6				19.1					15	16.8	16.3	15.7	15	15.4			inhibition zone (IZ) (Escherichia coli [27]): 15.5 mm; inhibition zone (IZ) (Candida albicans [38]): 16.2 mm
Cl.O=C(CCNC12CC3CC(CC(C3)C1)C2)c1cccc(Br)c1		17.5		17.4		125	125	500	16.8	15			17.5		18.7	17.6	20	inhibition zone (IZ) (Candida albicans [33]): 15.3 mm; inhibition zone (IZ) (Escherichia coli [11]): 18.2 mm
Oc1ccc(-c2ccccc2)cc1CNC12CC3CC(CC(C3)C1)C2						62.5 (≈ 187 µM)			<15	15	15							inhibition zone (IZ) (Staphylococcus aureus [15]): 17.3 mm; inhibition zone (IZ) (Escherichia coli [23]): 15.1 mm; inhibition zone (IZ) (Staphylococcus aureus [16]): 16.8 mm; inhibition zone (IZ) (Mycolicibacterium phlei [39]): 18.9 mm; inhibition zone (IZ) (Candida albicans [38]): 15.8 mm; inhibition zone (IZ) (Escherichia coli [40]): 15.6 mm; inhibition zone (IZ) [41]: 18.7 mm
